95 compounds from ChEMBL document CHEMBL4513216, “Probing the Open Global Health Chemical Diversity Library for Multistage-Active Starting Points for Next-Generation Antimalarials” (ACS Infect Dis, 2020) can be followed below.

This data set can be described thus: Toxicity liver stage against HepG2, at 10uM. As to conditions: human, HepG2-A16-CD81EGFP cells; read-out: INHIBITION
The class given is cell-based. Also noted: test concentration 10 uM, cell line HepG2-A16-CD81EGFP. In outline:
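Uninfected HepG2-A16-CD81EGFP cells, 3 × 10^3 per well, 1536-well, plated on prespotted compound at 10 μM final, parasite-free screening media added to match infected plates; puromycin 10 μM positive, DMSO 0.5% negative; run in parallel with 48 h PbLuc assay at 37 °C, 5% CO2; viability by CellTiter-Glo luminescence, normalized to controls.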
For `CN(C)CCN(C)C[C@H]1CN2CC[C@H]1C[C@@H]2CNC(=O)Nc1ccsc1`, the cytotoxicity at 10 µM worked out at 9.53%. Take `CN1C(=O)CO[C@H](c2ccc(NC(=O)c3cccnc3)cc2)[C@H]1CO`: the cytotoxicity at 10 µM is 6.15%. Next, `CCC(CNC(=O)C1CC1)(OC)c1ccccc1` (stereo not given): -4.34%; `CCN1CCc2c(c(COC)nn2C)C1`: 5.09%. As for `CN1C(=O)CCCC12CCCN(C(=O)c1ccoc1)C2` (stereo not given), the cytotoxicity at 10 µM was -4.04%. Next, `Cc1csc(CN2CC[C@H]3C(=O)N(c4cccnc4)CCO[C@H]3C2)n1`: 6.31%. As for `COCCNC(=O)c1nc2c(s1)CCCN2Cc1ccccc1`, the figure is 12.6%; as for `O=C(c1nc2c(s1)CCCN2CC1CC1)N1CCOCC1`, 11.2%.

On to `O=C(c1ccno1)N1CCC2(CC(=O)N(c3ccc4c(c3)OCO4)C2)C1` (stereo not given), for which the cytotoxicity at 10 µM is 9.82%. Next, `Cn1cccc1C(=O)N1CCC2(CCCN2S(C)(=O)=O)CC1`: 5.13%; `CCS(=O)(=O)N1CCCC2(COCCN(c3nncs3)C2)C1` (stereo not given): 7.77%; `CC(C)COCC1CN(Cc2cnn(C)c2)Cc2ncn(C)c21` (stereo not given): 0.588%. Next, `Cn1cc(CN2C[C@@H]3COC[C@]3(C(=O)NCc3cccs3)C2)cn1`: 7.22%; `Cc1nn(C)c(=O)c2nn(-c3ccc(Cl)cc3)c(C)c12`: -4.18%. Next, `O=S(=O)(Cc1ccc(Br)cc1)NCCO`: 6.73%; `Cn1cc(N2CC3(CCN(S(=O)(=O)C4CC4)C3)CC2=O)cn1` (stereo not given): -9.82%. As for `Nc1ncc(-c2ccc(F)cc2)c(C2CCCNC2)n1` (stereo not given), the cytotoxicity at 10 µM came to 0.109%.

Take `O[C@@H]1C[C@H]2CN(Cc3ccccc3Cl)[C@H](Cc3ccccc3)CN2C1`: the cytotoxicity at 10 µM was -2.51%. Next, `CN(C)C(=O)C1(c2cnccn2)CCCN1C(=O)Cc1ccccc1` (stereo not given): 0.225%; `CC(C)c1nccn1-c1nccnc1C1CCCN1Cc1ccccc1` (stereo not given): -0.943%. Next, `Fc1cccc(CN2CCC(c3noc(-c4ccncc4)n3)CC2)c1F`: -6.21%. As for `CC(C)(C)c1nnc(CSc2ccccn2)o1`, the cytotoxicity at 10 µM is 5.23%. Next, `O=C1CCCN1CCN1CCCCC1Cn1cccn1` (stereo not given): 12.9%.

With `CCNC(=O)C1CCN(Cc2ccccc2OCC(F)(F)F)CC1`, the cytotoxicity at 10 µM is -3.03%. On to `CCCc1nc(CN(C)CC2CCN(CCO)CC2)no1`, for which the cytotoxicity at 10 µM turned out to be 2.64%. Turning to `CS(=O)(=O)NCCC1CCCCN1C(=O)NCCc1ccccc1` (stereo not given), the cytotoxicity at 10 µM is -6%. Next, `COCc1ccc(CNC(=O)CN2CCc3ccccc32)cc1`: 6.68%.

With `Cc1cc(C(=O)N2CCOC(c3nc(C)n[nH]3)C2)[nH]n1` (stereo not given), the cytotoxicity at 10 µM was -11.7%. Next, `Cc1noc(C)c1CN(C)Cn1c(=O)n(C)c2ccccc21`: 5.25%; `Cc1cc2c(cc1NC(=O)NCC(C)C)OCO2`: 1.01%.

`COc1ccc2c(c1)CCCN2C(=O)NCCc1cnn(C)c1`: the cytotoxicity at 10 µM was -6.94%. As for `Cc1cnn(CC2CCCN2Cc2cc(=O)n3ccccc3n2)c1` (stereo not given), the figure is -1.61%; as for `Cc1ccc(C(=O)NCCCNS(C)(=O)=O)c(=O)[nH]1`, -15.3%. Next, `CCC(CNC(=O)c1ccc(=O)[nH]n1)N1CCc2ccccc2C1` (stereo not given): -7.9%.

Take `OC1CCN(Cc2cc3c(cc2Br)OCCO3)CC1`: the cytotoxicity at 10 µM amounted to 7.73%. As for `Cc1nn(C)c2sc(C(=O)N3CCCC(n4ccnc4C)C3)cc12` (stereo not given), the figure is -10%; as for `CCS(=O)(=O)N1CCN(CC2CC2)c2ncccc2C1`, 7.97%; as for `O=C1COC2(COCCN(c3cnccn3)C2)CN1c1cccc(F)c1` (stereo not given), -104%. As for `COC[C@@H]1CCC[C@@]12CN(C(=O)N(C)C)CCO2`, the figure is -102%; as for `O=C(c1cscn1)N1CCC2(CCN(Cc3nccs3)C2)CC1`, 1.8%.

With `CC(C)NC(=O)N1CCCC(c2nnc(CN3CCOCC3)n2C)C1` (stereo not given), the cytotoxicity at 10 µM is -0.392%. Take `CC(c1ccccn1)N(C)Cc1ccc(-n2cncn2)cc1` (stereo not given): the cytotoxicity at 10 µM came out at 5.33%. On to `COc1cc(N2CCCC(c3ncc[nH]3)C2)ncn1` (stereo not given), for which the cytotoxicity at 10 µM came to 3.47%.

On to `CN(C(=O)CC1=CCCCC1)C1CCCN(C2Cc3ccccc3C2)C1` (stereo not given), for which the cytotoxicity at 10 µM is -0.296%.

Turning to `CCO[C@H]1CN(C)C[C@@H]1NC(=O)c1cc(C)nc2ccc(C)cc12`, the cytotoxicity at 10 µM stood at 4.15%. Next, `Cc1cc(C)n(C2CCN(Cc3c(-c4cc(C)on4)nn(C)c3Cl)C2)n1` (stereo not given): 3.84%; `CCCc1ccc(CN2CCN(C(=O)NCC)[C@H]3CS(=O)(=O)C[C@H]32)o1`: 2.71%. Next, `c1ccc(CCCC2CN(Cc3ncc[nH]3)CCO2)cc1` (stereo not given): -3.83%; `CC(C)[C@H](NC(=O)c1cccc(CCC(C)(C)O)c1)C(N)=O`: -0.471%; `Cc1nc(N2CCC(O)(c3ccccc3)CC2)c2c(C)nn(C)c2n1`: 1.22%. Next, `CC(C)C[C@@H](CO)n1cc(-c2cncnc2)nn1`: -0.268%. Take `CC(C)[C@H]1CN(Cc2ccccn2)C[C@@H]1NC(=O)CCS(C)(=O)=O`: the cytotoxicity at 10 µM is -7.04%.

Regarding `CN(C)[C@H]1CN(C(=O)CCCc2ccc(F)cc2)C[C@@H]1C1CC1`, the cytotoxicity at 10 µM is -3.01%. For `COc1ccccc1CN(C)C(=O)CN1C(=O)OC[C@@H]1c1ccccc1`, the cytotoxicity at 10 µM was -43.6%. For `CSCCCN1CCn2nc(CNC(=O)N(C)C)cc2C1`, the cytotoxicity at 10 µM is -2.66%.

Turning to `O=C1CC2(CCCC2)CC(=O)N1Cc1nccs1`, the cytotoxicity at 10 µM is 3.16%. With `O=C(c1ccc(O)c(Cl)c1)N1C[C@@H](CN2CCCCCC2)[C@@H](CO)C1`, the cytotoxicity at 10 µM amounted to 1.89%. As for `CNc1ccnc(NCCC(=O)Nc2ccccc2C)n1`, the figure is -1.53%; as for `CC(c1ccncn1)N(C)Cc1cc(O)c2cc(F)ccc2n1` (stereo not given), -2%; as for `N#CC1CCN(C(=O)CN2CC(c3ccccc3)CC2=O)CC1` (stereo not given), -0.745%. As for `Nc1nccc(NCc2cc3n(n2)CCCN(C(=O)C2CCC2)C3)n1`, the figure is -6.49%; as for `CC(CN1CCOCC1)NCc1nncn1C1CCCCC1` (stereo not given), 1.52%. As for `CSCC[C@H](N)C(=O)NCc1cc2n(n1)CCCN(C(=O)C1CCC1)C2`, the figure is -12.9%; as for `CC(=O)N1CCN(c2cc(-c3ccccc3)nc3c(C)c(C)nn23)CC1`, -13.1%. As to `COc1ccccc1CC(=O)N1CC[C@@]2(CCCO2)[C@@H](OC)C1`, the cytotoxicity at 10 µM was determined as 11.7%. Next, `CC(C)c1nccn1C1CCCN(C(=O)c2cnn(C)c2C2CC2)C1` (stereo not given): -5.5%; `O=C(CCN1C(=O)CCC1=O)Nc1cnn(-c2ccccc2Cl)c1`: -9.56%; `CCc1[nH]ncc1C(=O)N1CCCC(n2ccnc2C(C)C)C1` (stereo not given): 2.43%. For `CCOc1cccc2c1OCC(C(=O)NS(=O)(=O)Cc1ccccc1)=C2`, the cytotoxicity at 10 µM is -7.22%.

For `COc1ccc(C(=O)N2CCCC(C)C2)cc1F` (stereo not given), the cytotoxicity at 10 µM was -11.6%. For the compound `Cc1ccc(OCC(O)CN2CCC(Cn3cccn3)CC2)cc1` (stereo not given), the cytotoxicity at 10 µM was -16%.

As to `Cc1nc(CNCC2CCCN2c2cccnn2)no1` (stereo not given), the cytotoxicity at 10 µM was -1.59%. As for `O[C@@H]1CN(Cc2ccc(F)cc2)CC[C@H]1NCc1ccccn1`, the figure is -2.83%. Consider `CC(C)N1CCC2(CC1)C(=O)N(c1cccnc1)c1ccc(F)cc12`, for which the cytotoxicity at 10 µM worked out at 12.4%. For the compound `Cc1cc(C)nc(Nc2cccc(C3CCCN(C)C3)n2)n1` (stereo not given), the cytotoxicity at 10 µM is -4.45%. Next, `CC(C)N(C)Cc1cnc2n1CCN(Cc1ccco1)C2`: 2.22%; `CCN1C[C@H]2C3(CCN(C(=O)NC(C)C)CC3)CC[C@@]2(C(=O)N(C)C)C1`: -109%. With `CCN1CCC12CCN(C(=O)c1cc(C)on1)C2` (stereo not given), the cytotoxicity at 10 µM was determined as 5.71%. Next, `Cn1cc(CN2CCCC23CCN(C(=O)c2cccs2)CC3)cn1`: 2.17%. As for `Cc1ccc(CN2Cc3nnn(C)c3C(COCc3ccccc3)C2)o1` (stereo not given), the cytotoxicity at 10 µM amounted to 5.44%. For the compound `COc1cccc(CN(Cc2ncc[nH]2)Cc2ccco2)c1`, the cytotoxicity at 10 µM was -8.01%. For `CN(C)c1nc(N2CCCC2)nc2c1CCN(C(=O)c1ccco1)CC2`, the cytotoxicity at 10 µM was determined as 14.4%. As for `COc1ncccc1CN1Cc2nnn(C)c2C(COCC2CC2)C1` (stereo not given), the figure is 12.4%; as for `CN(C)C(=O)CN1CCC2(CCN(CC3CC3)CC2)C1=O`, -3.69%. For `O=C(c1ccccn1)N1CCC2(CCCN(c3nncs3)C2)C1` (stereo not given), the cytotoxicity at 10 µM was -111%. Take `O=C(c1ccno1)N1CC[C@@H]2O[C@@H](COCCN3CCCC3)CC[C@@H]21`: the cytotoxicity at 10 µM was determined as 0.925%. Next, `CN1[C@H](Cn2cccn2)C[C@@H]2CN(Cc3cccs3)CC[C@@H]21`: 11.9%; `O=C1C[C@H]2[C@H](CCN2Cc2ccccn2)N1CC1CC1`: 5.8%. As for `CN1CCC(N2CCC(C(=O)N(C)C)CC2)CC1`, the figure is -1.82%. As for `Cn1cc(C(=O)NCc2cncc3c2CCN(CC2CC2)C3)cn1`, the cytotoxicity at 10 µM was -103%. As for `CC1=N[C@@]2(CC[C@@H]3CN(Cc4ccccc4C)C[C@@H]32)C(=O)N1CC1CC1`, the figure is -2.6%; as for `OCCN1CCC2(CCc3cc(-c4ccoc4)ccc32)CC1`, -0.582%. As for `CN(C)C(=O)NCc1ncn2c1CN(Cc1ccco1)CCC2`, the figure is 8.22%; as for `CSc1ccccc1CN1C[C@H]2CC[C@@H](C1)N(CC1CC1)C2=O`, -4.81%; as for `N#Cc1cccc(C(=O)N2C[C@@H]3CC[C@H]2CN(C(=O)C2CCC2)C3)c1`, -2.5%.
